Test results reported in ChEMBL document CHEMBL3779792, “Anti-proliferative evaluation of monoterpene derivatives against leukemia” (Eur J Med Chem, 2016).
The source made the active and inactive calls. The calls are words filed in the database; no cut-off is given here.

Assays:
[1] = system: SEM cells; assay: Induction of apoptosis in human SEM cells assessed as late apoptotic cells at 8 uM measured after 24 hrs by annexin V-propidium iodide staining based flow cytometric analysis (reference value: 7.2%); format: functional
In short: (§1)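 SEM and Nalm06 cells were treated for 24 hr, then stained with fluorochrome-labeled Annexin V and propidium iodide for flow cytometry. Quadrants were scored as viable, early apoptotic, late apoptotic (Q2) and necrotic. DMSO was the negative control and 1 µM staurosporine the positive control. Representative of 3 independent experiments.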

[2] = system: NALM-6; assay: Induction of apoptosis in human NALM6 cells assessed as cleaved PARP level at 4.5 uM measured from 3 to 6 hrs by immunoblot analysis; format: functional, cell-based
In short: (§2)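 Immunoblots for activated caspase-3, activated caspase-7, and cleaved and uncleaved PARP. Cells were treated for 3, 6, 12 and 24 hr at 8.0 µM (SEM) or 4.5 µM (Nalm06). Negative controls were DMSO vehicle and an analog at 20 µM.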

[3] = system: Jurkat; assay: Cytotoxicity against human Jurkat cells after 72 hrs by Cell-Titer Glo assay; format: functional, cell-based
[4] = system: SEM cells; assay: Induction of apoptosis in human SEM cells assessed as early apoptotic cells at 8 uM measured after 24 hrs by annexin V-propidium iodide staining based flow cytometric analysis (reference value: 85.3%); format: functional; in short: as §1
[5] = system: NALM-6; assay: Induction of apoptosis in human NALM6 cells assessed as cleaved PARP level at 4.5 uM measured after 12 hrs by immunoblot analysis; format: functional, cell-based; in short: as §2
[6] = system: SEM cells; assay: Induction of apoptosis in human SEM cells assessed as activated caspase7 levels at 8.0 uM after 6 and 12 hrs by immunoblot analysis
[7] = system: NALM-6; assay: Induction of apoptosis in human NALM6 cells assessed as late apoptotic cells at 8.5 uM measured after 24 hrs by annexin V-propidium iodide staining based flow cytometric analysis (reference value: 4.3%); format: functional; in short: as §1
[8] = biological target: T1, c-Jun N-terminal kinase, JNK (Homo sapiens) (UniProt P45983+P53779+P45984); assay: Induction of JNK phosphorylation in human NALM6 cells at 4.5 uM after 3 to 12 hrs by immunoblot analysis; format: cell-based; settings: NALM-6
In short: (§3)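 Immunoblot of phospho-JNK and total JNK after 3, 6, 12 and 24 hr treatment at 8.0 µM (SEM) or 4.5 µM (Nalm06), with DMSO and an analog at 20 µM as negative controls. Quantified as the phospho/total JNK ratio normalized to DMSO (set to 1.0).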

[9] = system: NALM-6; assay: Induction of apoptosis in human NALM6 cells assessed as early apoptotic cells at 8.5 uM measured after 24 hrs by annexin V-propidium iodide staining based flow cytometric analysis (reference value: 91.5%); format: functional; in short: as §1
[10] = system: NALM-6; assay: Induction of apoptosis in human NALM6 cells assessed as activated caspase7 level at 4.5 uM after 6 and 12 hrs by immunoblot analysis; format: functional, cell-based; in short: as §2
[11] = system: NALM-6; assay: Induction of apoptosis in human NALM6 cells assessed as necrotic cells at 8.5 uM measured after 24 hrs by annexin V-propidium iodide staining based flow cytometric analysis (reference value: 0.0%); format: functional; in short: as §1
[12] = system: SEM cells; assay: Effect on cell cycle in human SEM cells assessed as accumulation at S phase at 8.5 uM after 24 hrs by propidium iodide staining based flow cytometry analysis (reference value: 46.62%); format: functional
[13] = system: SEM cells; assay: Induction of apoptosis in human SEM cells assessed as uncleaved PARP levels at 8 uM after 3 to 12 hrs by immunoblot analysis; format: functional, cell-based; in short: as §2
[14] = system: SEM cells; assay: Induction of apoptosis in human SEM cells assessed as viable cells at 8 uM measured after 24 hrs by annexin V-propidium iodide staining based flow cytometric analysis (reference value: 1.5%); format: functional; settings: read-out: Activity; in short: as §1
[15] = system: SEM cells; assay: Effect on cell cycle arrest in human SEM cells assessed as accumulation at G2/M phase at 8.0 uM after 24 hrs by propidium iodide staining based flow cytometry analysis (reference value: 7.63%)
[16] = system: NALM-6; assay: Induction of apoptosis in human NALM6 cells assessed as activated caspase3 level at 4.5 uM after 12 hrs by immunoblot analysis; format: functional, cell-based; in short: as §2
[17] = system: SEM cells; assay: Effect on cell cycle in human SEM cells assessed as accumulation at G0/G1 phase at 8.5 uM after 24 hrs by propidium iodide staining based flow cytometry analysis (reference value: 45.75%); format: functional
[18] = system: HepG2; assay: Cytotoxicity against human HepG2 cells after 72 hrs by Cell-Titer Glo assay; format: functional, cell-based; settings: HepG2, 72 h
[19] = system: BJ; assay: Cytotoxicity against human BJ cells after 72 hrs by Cell-Titer Glo assay; format: cell-based
[20] = system: SEM cells; assay: Induction of apoptosis in human SEM cells assessed as necrotic cells at 8 uM measured after 24 hrs by annexin V-propidium iodide staining based flow cytometric analysis (reference value: 0.0%); format: functional; in short: as §1
[21] = system: SEM cells; assay: Induction of apoptosis in human SEM cells assessed as activated caspase3 levels at 8 uM after 6 hrs by immunoblot analysis; format: functional, cell-based; in short: as §2
[22] = Cytotoxicity against human NALM6 cells after 72 hrs by Cell-Titer Glo assay; format: functional, cell-based; settings: NALM-6, 72 h
[23] = system: SEM cells; assay: Induction of apoptosis in human SEM cells assessed as activated caspase7 levels at 8 uM after 6 and 12 hrs by immunoblot analysis; format: functional, cell-based; in short: as §2
[24] = system: Raji; assay: Cytotoxicity against human Raji cells after 72 hrs by Cell-Titer Glo assay; format: functional, cell-based
[25] = Cytotoxicity against human SEM cells after 72 hrs by Cell-Titer Glo assay; format: functional, cell-based
[26] = biological target: T1, c-Jun N-terminal kinase, JNK (Homo sapiens); assay: Induction of JNK phosphorylation in human SEM cells at 8 uM after 3 to 12 hrs by immunoblot analysis; format: cell-based; in short: as §3
[27] = system: HEK293; assay: Cytotoxicity against HEK293 cells after 72 hrs by Cell-Titer Glo assay; format: cell-based; settings: Homo sapiens, HEK293, 72 h
[28] = system: SEM cells; assay: Induction of apoptosis in human SEM cells assessed as cleaved PARP levels at 8 uM after 3, 6 and 12 hrs by immunoblot analysis; format: functional, cell-based; in short: as §2

In the case of `C=C[C@@](C)(/C=C/c1ccc(O)c(/C=C/C(=O)c2ccccc2)c1)CCC=C(C)C`, the Activity [1] is reported as 81.1%, the Activity [2] is reported as “inactive” and the EC50 [3] is reported as over 49 µM. The Activity [4] was 0.9%, the Activity [5] was “Active” and the Activity [6] was “Active”. For the same compound, the Activity [7] was 81.2%, the Activity [8] was “inactive” and the Activity [9] was 2.5%. For the same compound, the Activity [10] was “Active”, the Activity [11] was 0.1% and the Activity [12] was 55.75%. The Activity [13] was “inactive”, the viability at 8 µM [14] was 6.9% and the Activity [15] was 8%. The Activity [16] was “Active”, the Activity [17] was 36.25% and the EC50 [18] was over 52.1 µM. For the same compound, the EC50 [19] was over 20 µM, the Activity [20] was 0% and the Activity [21] was “Active”. For the same compound, the EC50 [22] was 4.47 µM, the Activity [23] was “Active” and the EC50 [24] was over 26 µM. For the same compound, the EC50 [25] was 8 µM, the Activity [26] was “Active” and the EC50 [27] was over 7.41 µM. The Activity [28] was “Active”.
